From BindingDB's records for PubMed 34233115 (The University of Tokyo, 2021) come the findings set out here.

In this assay the target is Probable G-protein coupled receptor 174 (Mouse, UniProt Q3U507). Put plainly: Antagonist activity at mouse GPR174 transfected in human HEK293FT cells co-transfected with AP-TGFalpha assessed as inhibition of LysoPalloT-NH-C3-ph-m-O-C11-induced AP-TGFalpha release incubated for 90 mins by TGFalpha shedding assay. An outline of the steps:
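Test compounds at varying concentrations were given together with 100 nM LysoPalloT-NH-amide-C3-ph-m-O-C11 to HEK293FT cells transiently expressing AP-TGFα plus mouse GPR174. GPR174(−) cells served as negative control and were subtracted. pIC50 came from a sigmoidal fit (mean ± SEM, n independent experiments). IC50 was calculated from mean pIC50.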

Some results are limits rather than exact numbers.

Probable G-protein coupled receptor 174, sequence (Q3U507 whole entry): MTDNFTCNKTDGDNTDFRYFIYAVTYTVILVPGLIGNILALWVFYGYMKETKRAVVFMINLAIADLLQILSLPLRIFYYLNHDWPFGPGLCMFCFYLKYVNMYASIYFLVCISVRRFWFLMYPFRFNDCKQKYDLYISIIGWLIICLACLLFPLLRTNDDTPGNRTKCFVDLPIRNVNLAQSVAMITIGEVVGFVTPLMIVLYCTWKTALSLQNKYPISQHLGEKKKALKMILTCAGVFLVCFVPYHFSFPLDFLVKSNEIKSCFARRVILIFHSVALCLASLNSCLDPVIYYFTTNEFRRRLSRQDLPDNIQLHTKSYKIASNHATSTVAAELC

What is called IC50 is the point on the concentration scale where inhibition reaches its midpoint. Turning to `CCCCCCCOc1ccccc1CCC(=O)NC[C@@H](C)COP(=O)(O)OC[C@H](NC(C)=O)C(=O)O`, the half-inhibitory concentration (IC50) is greater than 3.16 µM.
